Data taken from ChEMBL document CHEMBL1148395, “Synthesis, biological properties, and molecular modeling investigations of novel 3,4-diarylpyrazolines as potent and selective CB(1) cannabinoid receptor antagonists” (J Med Chem, 2004).

Legend:
Cannabinoid receptor 1 [1] = molecular target: T1, Cannabinoid receptor 1 (Homo sapiens, UniProt P21554); assay: biochemical; type: cell-based, CHO
Cannabinoid receptor 1 [2] = molecular target: T1, Cannabinoid receptor 1; assay: Antagonistic activity towards cannabinoid receptor 1 expressed as [3H]Arachidonic acid release in CHO cells; type: functional, cell-based; conditions: read-out: pA2 (converted)
Cannabinoid receptor 2 = Cannabinoid receptor 2 (Homo sapiens, UniProt P34972); assay: Affinity to displace CP-55940 binding from Cannabinoid receptor 2 of human expressed in CHO cells; type: cell-based
In short: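 Bound and free ligand separated by glass-fibre filtration, filter radioactivity counted by liquid scintillation. IC50 values from at least two independent measurements combined and converted to Ki by Cheng-Prusoff.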

[3] = Mean percentage of compound transport through P-glycoprotein; expressed as p-glycoprotein affinity; type: ADME
In short: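 Human MDR1 P-glycoprotein transport across a monolayer of PK1 LLC MDR cells; compound added at 1 µg/mL to one side. Bottom-to-top and top-to-bottom transport measured; Pgp factor taken as the ratio of bottom-to-top to top-to-bottom transport, given as mean percentage of compound transported.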

[4] = Mean percentage of compound transport through membrane; expressed as membrane transport; type: ADME
In short: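 Transport across a PK1 LLC MDR (human MDR1) cell monolayer with compound at 1 µg/mL added to one side. Membrane passage taken as the mean percentage of compound moved bottom-to-top and top-to-bottom at 3 h after addition.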

[5] = Partition coefficient (logP); type: physicochemical; conditions: octanol/water
In short: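 n-Octanol/water partition measured by RP-HPLC following an OECD method. Mobile phase buffered at pH > 11 on an aluminum-based octadecyl stationary phase.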

[6] = molecular target: Cannabinoid receptor 1 (Rattus norvegicus) (UniProt P20272); assay: In vivo effective dose to antagonise cannabinoid receptor 1 agonist (CP-55940) induced hypotension in rat upon peroral administration; type: functional, organism-based
[7] = molecular target: Cannabinoid receptor 1 (Mus musculus) (UniProt P47746); assay: In vivo least effective dose required to antagonise cannabinoid receptor 1 agonist (WIN-55212) induced hypothermia in mouse upon peroral administration
Sequence of Cannabinoid receptor 1 (Mus musculus) (P47746 whole entry, looked up): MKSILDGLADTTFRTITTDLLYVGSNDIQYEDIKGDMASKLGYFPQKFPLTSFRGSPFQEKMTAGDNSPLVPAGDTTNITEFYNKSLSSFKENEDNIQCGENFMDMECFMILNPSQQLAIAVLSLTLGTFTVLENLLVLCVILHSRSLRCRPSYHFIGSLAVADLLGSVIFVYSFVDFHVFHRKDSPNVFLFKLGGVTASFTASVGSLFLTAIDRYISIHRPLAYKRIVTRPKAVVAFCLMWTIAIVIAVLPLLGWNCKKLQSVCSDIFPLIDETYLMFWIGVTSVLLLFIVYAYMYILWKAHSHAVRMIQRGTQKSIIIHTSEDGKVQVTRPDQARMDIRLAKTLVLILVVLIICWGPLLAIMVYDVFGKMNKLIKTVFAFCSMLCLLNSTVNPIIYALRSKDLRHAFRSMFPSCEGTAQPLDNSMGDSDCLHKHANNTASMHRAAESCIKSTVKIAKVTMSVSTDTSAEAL

Sequence of Cannabinoid receptor 1 (Rattus norvegicus) (P20272 whole entry): as the sequence (P47746 whole entry, looked up) above, with D95E counted along it
Sequence of Cannabinoid receptor 2 (P34972 whole entry): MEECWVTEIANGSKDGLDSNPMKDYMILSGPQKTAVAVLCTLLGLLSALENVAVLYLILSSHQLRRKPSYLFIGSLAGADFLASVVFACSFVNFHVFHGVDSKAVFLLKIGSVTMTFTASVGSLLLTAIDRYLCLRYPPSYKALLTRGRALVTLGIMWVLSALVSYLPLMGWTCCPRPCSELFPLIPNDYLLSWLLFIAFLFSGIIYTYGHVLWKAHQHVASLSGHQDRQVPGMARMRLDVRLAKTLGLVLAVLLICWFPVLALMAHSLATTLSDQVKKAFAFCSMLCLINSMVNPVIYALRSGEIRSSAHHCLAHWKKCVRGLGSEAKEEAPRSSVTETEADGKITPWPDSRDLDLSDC
T1 sequence (P21554 whole entry): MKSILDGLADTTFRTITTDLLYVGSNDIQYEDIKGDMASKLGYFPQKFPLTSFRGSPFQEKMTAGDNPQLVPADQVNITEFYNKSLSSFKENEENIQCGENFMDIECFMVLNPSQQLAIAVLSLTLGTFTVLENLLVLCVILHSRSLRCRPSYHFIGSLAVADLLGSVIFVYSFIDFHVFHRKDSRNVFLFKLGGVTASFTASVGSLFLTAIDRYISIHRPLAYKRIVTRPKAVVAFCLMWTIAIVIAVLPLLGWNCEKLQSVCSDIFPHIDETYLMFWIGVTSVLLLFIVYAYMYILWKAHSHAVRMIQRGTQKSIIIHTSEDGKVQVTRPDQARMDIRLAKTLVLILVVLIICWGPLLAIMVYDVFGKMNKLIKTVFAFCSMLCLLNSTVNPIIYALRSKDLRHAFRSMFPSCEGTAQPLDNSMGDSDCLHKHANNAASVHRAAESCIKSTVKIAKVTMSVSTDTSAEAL

Structure (SMILES): COc1ccc(S(=O)(=O)NC(=N)N2CC(c3ccccc3)C(c3ccc(Cl)cc3)=N2)cc1 (centres undefined)
- Ki (Cannabinoid receptor 1 [1]): 196 nM
- Kb (Cannabinoid receptor 1 [2]): 5.01 nM
- Ki (Cannabinoid receptor 2): > 1000 nM

Structure (SMILES): CN/C(=N/S(=O)(=O)c1ccc(C(F)(F)F)cc1)N1C[C@H](c2ccccc2)C(c2ccc(Cl)cc2)=N1
- Ki (Cannabinoid receptor 1 [1]): 35.9 nM
- Kb (Cannabinoid receptor 1 [2]): 1 nM
- Ki (Cannabinoid receptor 2): 3510 nM

Structure (SMILES): C/N=C(\NS(=O)(=O)c1c(C)cc(C)cc1C)N1CC(c2ccccc2)C(c2ccc(Cl)cc2)=N1 (centres undefined)
- Ki (Cannabinoid receptor 1 [1]): 54.2 nM
- Kb (Cannabinoid receptor 1 [2]): 0.398 nM

Structure (SMILES): CNC(=NS(=O)(=O)c1cccc(Cl)c1)N1CC(c2ccccc2)C(c2ccc(Cl)cc2)=N1 (centres undefined)
- Ki (Cannabinoid receptor 1 [1]): 13.9 nM
- Kb (Cannabinoid receptor 1 [2]): 2.51 nM
- Ki (Cannabinoid receptor 2): > 1000 nM

Structure (SMILES): C/N=C(\NS(=O)(=O)c1ccc(F)cc1)N1CC(c2ccccc2)C(c2ccc(Cl)cc2)=N1 (centres undefined)
- Ki (Cannabinoid receptor 1 [1]): 338 nM
- Kb (Cannabinoid receptor 1 [2]): 3.16 nM
- Ki (Cannabinoid receptor 2): > 1000 nM

Structure (SMILES): CS/C(=N\S(=O)(=O)c1ccc(C(F)(F)F)cc1)N1CC(c2ccccc2)C(c2ccc(Cl)cc2)=N1 (centres undefined)
- Ki (Cannabinoid receptor 1 [1]): 16.6 nM
- Kb (Cannabinoid receptor 1 [2]): 0.2 nM
- Ki (Cannabinoid receptor 2): > 1000 nM

Structure (SMILES): C/N=C(\NS(=O)(=O)c1ccc(Cl)cc1)N1CC(c2ccccc2)C(c2ccc(F)cc2)=N1 (centres undefined)
- Ki (Cannabinoid receptor 1 [1]): 214 nM
- Kb (Cannabinoid receptor 1 [2]): 25.1 nM

Structure (SMILES): NC(=NS(=O)(=O)c1ccc(Cl)cc1)N1CC(c2ccccc2)C(c2ccc(Cl)cc2)=N1 (centres undefined)
- Activity [3]: 1.7
- Activity [4]: 7
- logP [5]: 4.3
- Ki (Cannabinoid receptor 1 [1]): 16.1 nM
- Kb (Cannabinoid receptor 1 [2]): 0.316 nM
- Ki (Cannabinoid receptor 2): > 1000 nM

Structure (SMILES): CN=C(NS(=O)(=O)c1ccc(Cl)cc1)N1C[C@H](c2ccccc2)C(c2ccc(Cl)cc2)=N1 [IBIPINABANT]
- Activity [3]: 1.4
- Activity [4]: 14.8
- logP [5]: 4.8

Structure (SMILES): C/N=C(\NS(=O)(=O)c1ccccc1)N1CC(c2ccccc2)C(c2ccc(Cl)cc2)=N1 (centres undefined)
- Ki (Cannabinoid receptor 1 [1]): 170 nM
- Kb (Cannabinoid receptor 1 [2]): 31.6 nM

Structure (SMILES): C/N=C(\NS(=O)(=O)c1ccc(C(F)(F)F)cc1)N1C[C@H](c2ccccc2)C(c2ccc(Cl)cc2)=N1
- ED50 [6]: 2 mg/kg
- LED [7]: 1 mg/kg

Structure (SMILES): C/N=C(\NC(=O)c1ccc(Cl)cc1)N1CC(c2ccccc2)C(c2ccc(Cl)cc2)=N1 (centres undefined)
- Ki (Cannabinoid receptor 1 [1]): 70.6 nM
- Kb (Cannabinoid receptor 1 [2]): 2 nM

Structure (SMILES): CN(C)/C(=N\S(=O)(=O)c1ccc(Cl)cc1)N1CC(c2ccccc2)C(c2ccc(Cl)cc2)=N1 (centres undefined)
- Activity [3]: 1.4
- Activity [4]: 15.2
- logP [5]: 4.8
- Ki (Cannabinoid receptor 1 [1]): 280 nM
- Kb (Cannabinoid receptor 1 [2]): 3.16 nM
- Ki (Cannabinoid receptor 2): > 1000 nM
- ED50 [6]: > 30 mg/kg

Structure (SMILES): C/N=C(\NS(=O)(=O)c1ccc(C)cc1)N1CC(c2ccccc2)C(c2ccc(Cl)cc2)=N1 (centres undefined)
- Kb (Cannabinoid receptor 1 [2]): 2.51 nM

Structure (SMILES): C/N=C(\NS(=O)(=O)c1ccccc1Cl)N1CC(c2ccccc2)C(c2ccc(Cl)cc2)=N1 (centres undefined)
- Ki (Cannabinoid receptor 1 [1]): 75.4 nM
- Kb (Cannabinoid receptor 1 [2]): 5.01 nM
- Ki (Cannabinoid receptor 2): > 1000 nM

Structure (SMILES): CN=C(NS(=O)(=O)c1ccc(OC)cc1)N1CC(c2ccccc2)C(c2ccc(Cl)cc2)=N1 (centres undefined)
- Ki (Cannabinoid receptor 1 [1]): 22.9 nM
- Kb (Cannabinoid receptor 1 [2]): 10 nM

Structure (SMILES): Cc1cc(C)c(S(=O)(=O)NC(=N)N2CC(c3ccccc3)C(c3ccc(Cl)cc3)=N2)c(C)c1 (centres undefined)
- Ki (Cannabinoid receptor 1 [1]): 24.2 nM
- Kb (Cannabinoid receptor 1 [2]): 0.398 nM
- Ki (Cannabinoid receptor 2): > 1000 nM

Structure (SMILES): C/N=C(\NS(=O)(=O)c1cccc(C(F)(F)F)c1)N1CC(c2ccccc2)C(c2ccc(Cl)cc2)=N1 (centres undefined)
- Ki (Cannabinoid receptor 1 [1]): 36.5 nM
- Kb (Cannabinoid receptor 1 [2]): 0.794 nM
- Ki (Cannabinoid receptor 2): > 1000 nM

Structure (SMILES): C/N=C(\NS(=O)(=O)c1ccc2ccccc2c1)N1CC(c2ccccc2)C(c2ccc(Cl)cc2)=N1 (centres undefined)
- Ki (Cannabinoid receptor 1 [1]): 21.8 nM
- Kb (Cannabinoid receptor 1 [2]): 3.16 nM

Structure (SMILES): Cc1ccc(S(=O)(=O)NC(=N)N2CC(c3ccccc3)C(c3ccc(Cl)cc3)=N2)cc1 (centres undefined)
- Ki (Cannabinoid receptor 1 [1]): 197 nM
- Kb (Cannabinoid receptor 1 [2]): 3.98 nM
- Ki (Cannabinoid receptor 2): > 1000 nM
- ED50 [6]: > 30 mg/kg
- LED [7]: > 30 mg/kg

Structure (SMILES): N=C(NS(=O)(=O)c1ccc(F)cc1)N1CC(c2ccccc2)C(c2ccc(Cl)cc2)=N1 (centres undefined)
- Ki (Cannabinoid receptor 1 [1]): 52.6 nM
- Kb (Cannabinoid receptor 1 [2]): 1 nM
- Ki (Cannabinoid receptor 2): > 1000 nM

Structure (SMILES): CN=C(NS(=O)(=O)c1ccc(C(F)(F)F)cc1)N1C[C@@H](c2ccccc2)C(c2ccc(Cl)cc2)=N1
- Ki (Cannabinoid receptor 1 [1]): 293 nM
- Kb (Cannabinoid receptor 1 [2]): 31.6 nM
- Ki (Cannabinoid receptor 2): > 1000 nM

Structure (SMILES): C/N=C(\NS(=O)(=O)c1ccc(C(F)(F)F)cc1)N1CC(c2ccccc2)C(c2ccc(Cl)cc2)=N1 (centres undefined)
- ED50 [6]: 8.9 mg/kg
- LED [7]: 3 mg/kg

Structure (SMILES): CN/C(=N\S(=O)(=O)c1ccc(Cl)cc1)N1C[C@H](c2ccccc2)C(c2ccc(Cl)cc2)=N1
- ED50 [6]: 5.5 mg/kg

Structure (SMILES): CNC(=NS(=O)(=O)c1ccc(C(F)(F)F)cc1)N1CC(c2ccccc2)C(c2ccc(Cl)cc2)=N1 (centres undefined)
- Ki (Cannabinoid receptor 1 [1]): 221 nM
- Kb (Cannabinoid receptor 1 [2]): 0.501 nM
- Ki (Cannabinoid receptor 2): > 1000 nM

Structure (SMILES): C/N=C(\NS(=O)(=O)c1ccc(C(F)(F)F)cc1)N1C[C@@H](c2ccccc2)C(c2ccc(Cl)cc2)=N1
- ED50 [6]: > 30 mg/kg
- LED [7]: > 30 mg/kg

Structure (SMILES): CN=C(NS(=O)(=O)c1ccc(Cl)cc1)N1CC(c2ccc(Cl)cc2)C(c2ccc(Cl)cc2)=N1 (centres undefined)
- Ki (Cannabinoid receptor 1 [1]): 255 nM

Structure (SMILES): CN=C(NS(=O)(=O)c1ccc(Cl)cc1)N1CC(c2ccc(F)cc2)C(c2ccc(Cl)cc2)=N1 (centres undefined)
- Ki (Cannabinoid receptor 1 [1]): 584 nM

Structure (SMILES): O=C(NS(=O)(=O)c1ccc(Cl)cc1)N1CC(c2ccccc2)C(c2ccc(Cl)cc2)=N1 (centres undefined)
- Ki (Cannabinoid receptor 1 [1]): > 1000 nM

Structure (SMILES): CN(C)/C(=N\S(=O)(=O)c1ccc(F)cc1)N1CC(c2ccccc2)C(c2ccc(Cl)cc2)=N1 (centres undefined)
- Ki (Cannabinoid receptor 1 [1]): > 1000 nM
- Kb (Cannabinoid receptor 1 [2]): > 31.6 nM
- Ki (Cannabinoid receptor 2): > 1000 nM

Structure (SMILES): CN/C(=N\S(=O)(=O)c1ccc(Cl)cc1)N1CC(c2ccccc2)C(c2ccc(Cl)cc2)=N1 (centres undefined)
- ED50 [6]: 15 mg/kg

Structure (SMILES): C/N=C(\NS(=O)(=O)c1ccc(Cl)cc1)N1C[C@@H](c2ccccc2)C(c2ccc(Cl)cc2)=N1
- ED50 [6]: > 30 mg/kg

Structure (SMILES): N=C(NS(=O)(=O)c1ccc(Cl)cc1)N1CC(c2ccccc2)C(c2ccc(Cl)cc2)=N1 (centres undefined)
- ED50 [6]: > 30 mg/kg
- LED [7]: > 30 mg/kg
